Assay results as given in ChEMBL document CHEMBL1944542, “Coumarin polysulfides inhibit cell growth and induce apoptosis in HCT116 colon cancer cells” (2012).
Active and inactive are the calls of the source. No cut-off for these calls is given here.

Experiments:
[1] = test system: LNCaP; assay: Induction of apoptosis in human LNCAP cells assessed as increase in caspase 3/7 activation at 20 ug/ml after 24 hrs by Western blotting; assay type: functional, cell-based
Procedure, shortened: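 LNCaP cells grown in RPMI 1640 with 10% FCS, then treated with 20 µg/ml doxorubicin (water stock) for 24 h or left untreated. Lysates run on 12.5% SDS-PAGE and probed for full-length and cleaved caspase 3.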

[2] = test system: HCT-116; assay: Cytotoxicity against human HCT116 cells expressing p53 assessed as reduction in cell viability at 50 uM from 24 to 48 hrs by MTT assay; assay type: functional, cell-based
Procedure, shortened: (§1)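 p53-positive HCT116 cells kept in McCoy's 5A with 10% FCS at 37 °C and 5% CO2. Seeded at 1 x 10^4 per well and incubated overnight. Treated at 12.5–200 µM, DMSO-dissolved, for 8, 24 or 48 h, with 0.05% DMSO control. MTT (5 mg/ml) added for the final 1 h at 37 °C. Formazan dissolved in SDS/DMSO/acetic acid and absorbance read at 595 nm. Means ± SD, n = 3.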

[3] = biological target: T1, M-phase inducer phosphatase 3 (Homo sapiens) (UniProt P30307); assay: Inhibition of recombinant human GST-tagged cdc25C phosphatase activity using 3-O-methyl fluorescein phosphate at 100 uM
T1 sequence (whole entry): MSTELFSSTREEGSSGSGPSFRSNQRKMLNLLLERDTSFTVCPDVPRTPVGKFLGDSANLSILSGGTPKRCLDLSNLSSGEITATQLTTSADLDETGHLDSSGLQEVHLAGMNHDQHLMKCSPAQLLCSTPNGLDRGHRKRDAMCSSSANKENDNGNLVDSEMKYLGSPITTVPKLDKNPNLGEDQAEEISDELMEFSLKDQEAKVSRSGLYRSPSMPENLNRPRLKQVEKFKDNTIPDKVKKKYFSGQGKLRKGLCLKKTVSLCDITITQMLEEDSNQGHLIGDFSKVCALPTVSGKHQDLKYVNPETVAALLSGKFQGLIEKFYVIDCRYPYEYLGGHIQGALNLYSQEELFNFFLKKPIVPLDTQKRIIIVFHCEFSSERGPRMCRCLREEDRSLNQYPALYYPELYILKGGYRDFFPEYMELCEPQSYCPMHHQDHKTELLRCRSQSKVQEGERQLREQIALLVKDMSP
Procedure, shortened: (§2)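 Test concentration 100 µM. Fluorescence (ex 475 / em 510 nm) read every 20 min for 2 h at 30 °C. Residual activity expressed relative to DMSO set at 100%.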

[4] = biological target: T2, M-phase inducer phosphatase 1 (Homo sapiens) (UniProt P30304); assay: Inhibition of recombinant human GST-tagged cdc25A phosphatase activity using 3-O-methyl fluorescein phosphate at 100 uM; procedure, shortened: as §2
T2 sequence (whole entry): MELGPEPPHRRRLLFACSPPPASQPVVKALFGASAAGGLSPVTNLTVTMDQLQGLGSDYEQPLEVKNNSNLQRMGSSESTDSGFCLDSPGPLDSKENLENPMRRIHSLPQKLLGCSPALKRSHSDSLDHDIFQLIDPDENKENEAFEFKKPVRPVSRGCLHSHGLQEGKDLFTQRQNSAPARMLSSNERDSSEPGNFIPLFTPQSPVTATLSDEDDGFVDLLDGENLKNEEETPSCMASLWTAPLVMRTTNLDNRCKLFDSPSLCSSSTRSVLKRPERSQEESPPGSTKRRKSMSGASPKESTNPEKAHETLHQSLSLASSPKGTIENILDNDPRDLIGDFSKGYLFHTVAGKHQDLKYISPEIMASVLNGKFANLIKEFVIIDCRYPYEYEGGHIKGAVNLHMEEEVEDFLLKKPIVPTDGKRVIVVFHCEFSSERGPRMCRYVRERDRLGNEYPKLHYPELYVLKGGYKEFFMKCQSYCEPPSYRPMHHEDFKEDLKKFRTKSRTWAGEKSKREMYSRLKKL

[5] = test system: HCT-116; assay: Cytotoxicity against human HCT116 cells expressing p53 assessed as reduction in cell viability after 24 hrs by MTT assay; assay type: functional, cell-based; procedure, shortened: as §1
[6] = test system: HCT-116; assay: Cytotoxicity against human HCT116 cells expressing p53 assessed as reduction in cell viability at 25 uM after 24 hrs by MTT assay; assay type: functional; procedure, shortened: as §1
[7] = test system: HCT-116; assay: Cytotoxicity against human HCT116 cells expressing p53 assessed as reduction in cell viability at 50 uM after 24 hrs by MTT assay; assay type: functional; procedure, shortened: as §1
[8] = test system: HCT-116; assay: Cytotoxicity against human HCT116 cells expressing p53 assessed as reduction in cell viability at 100 to 200 uM after 24 hrs by MTT assay; assay type: functional, cell-based; procedure, shortened: as §1
[9] = test system: HCT-116; assay: Cytotoxicity against human HCT116 cells expressing p53 assessed as reduction in cell viability at 50 uM by MTT assay; assay type: functional, cell-based; conditions: TDE = time-dependent effect; procedure, shortened: as §1
[10] = test system: HCT-116; assay: Cytotoxicity against human HCT116 cells expressing p53 assessed as cell viability at 50 uM after 48 hrs by MTT assay; assay type: functional; conditions: HCT-116, 48 h, read-out: Activity; procedure, shortened: as §1
[11] = test system: HCT-116; assay: Induction of apoptosis in human HCT116 cells assessed as PARP cleavage at 50 uM from 24 to 72 hrs by Western blotting; assay type: functional, cell-based
Procedure, shortened: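 HCT116 cells exposed to 50 µM for 24, 48 and 72 h, with 0.05% DMSO control. RIPA lysates (75 µg) run on 7.5% SDS-PAGE and transferred to PVDF. Anti-PARP blot, with nucleolin as loading control. Cleavage read as the 116 kDa band converting to 89 kDa.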

[12] = test system: HCT-116; assay: Induction of apoptosis in human HCT116 cells assessed as increase in gammaH2AX level at 50 uM from 24 to 72 hrs by Western blotting; assay type: functional, cell-based
[13] = test system: HCT-116; assay: Induction of apoptosis in human HCT116 cells assessed as PARP cleavage at 50 uM from 24 to 48 hrs by Western blotting; assay type: functional, cell-based
Procedure, shortened: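 HCT116 cells (McCoy's 5A, 10% FCS, 37 °C, 5% CO2) exposed to 50 µM compound (DMSO stock; 0.05% DMSO control) for 24, 48 and 72 h. Total extract in RIPA buffer with protease inhibitors, 75 µg protein run on 7.5% SDS-PAGE, blotted to PVDF. Anti-PARP 1:1000 overnight at 4 °C. 116 kDa full-length and 89 kDa cleaved bands scored. Nucleolin as loading control.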

[14] = test system: HCT-116; assay: Induction of apoptosis in human HCT116 cells assessed as increase in p53 level at 50 uM from 8 to 48 hrs by Western blotting; assay type: functional, cell-based
Procedure, shortened: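 HCT116 cells exposed to 50 µM for 8, 24 and 48 h, with 0.05% DMSO control. Lysates run on SDS-PAGE and blotted with anti-p53 (DO-1) at 1:1000 for 1 h at room temperature. GAPDH used as loading control.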

[15] = test system: HCT-116; assay: Cell cycle arrest in human HCT116 cells assessed as accumulation at G1 phase at 25 uM after 24 hrs using propidium iodide staining by cytofluorometry (reference value: 62.34%); assay type: functional
[16] = test system: HCT-116; assay: Cell cycle arrest in human HCT116 cells assessed as accumulation at G1 phase at 50 uM after 24 hrs using propidium iodide staining by cytofluorometry (reference value: 62.34%); assay type: functional
[17] = test system: HCT-116; assay: Cell cycle arrest in human HCT116 cells assessed as accumulation at S phase at 25 uM after 24 hrs using propidium iodide staining by cytofluorometry (reference value: 4.91%); assay type: functional
[18] = test system: HCT-116; assay: Cell cycle arrest in human HCT116 cells assessed as accumulation at S phase at 50 uM after 24 hrs using propidium iodide staining by cytofluorometry (reference value: 4.91%); assay type: functional
[19] = test system: HCT-116; assay: Cell cycle arrest in human HCT116 cells assessed as accumulation at G2/M phase at 25 uM after 24 hrs using propidium iodide staining by cytofluorometry (reference value: 23.45%); assay type: functional
[20] = test system: HCT-116; assay: Cell cycle arrest in human HCT116 cells assessed as accumulation at G2/M phase at 50 uM after 24 hrs using propidium iodide staining by cytofluorometry (reference value: 23.45%); assay type: functional
[21] = test system: HCT-116; assay: Cell cycle arrest in human HCT116 cells assessed as accumulation at subG1 phase at 25 uM after 24 hrs using propidium iodide staining by cytofluorometry (reference value: 1.8%); assay type: functional
[22] = test system: HCT-116; assay: Cell cycle arrest in human HCT116 cells assessed as accumulation at subG1 phase at 50 uM after 24 hrs using propidium iodide staining by cytofluorometry (reference value: 1.8%); assay type: functional
[23] = test system: HCT-116; assay: Induction of apoptosis in human HCT116 cells assessed as decrease in bcl-2 level by Western blotting; assay type: functional, cell-based; conditions: TDE = time-dependent effect
Procedure, shortened: (§3)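 HCT116 cells left untreated or exposed for 0.5–24 h. 50 µg protein separated on 12.5% SDS-PAGE and transferred to PVDF. bcl-2, bax or cytochrome c antibodies applied at 1:1000 overnight at 4 °C, with GAPDH loading control. For cytochrome c, cytosolic extracts were made by snap-freezing PBS-resuspended cells and clearing at 12500×g.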

[24] = test system: HCT-116; assay: Induction of apoptosis in human HCT116 cells assessed as increase in bax level by Western blotting; assay type: functional, cell-based; conditions: TDE = time-dependent effect; procedure, shortened: as §3
[25] = test system: HCT-116; assay: Induction of apoptosis in human HCT116 cells assessed as increase in release of cytochrome C into cytosol by Western blotting; assay type: functional, cell-based; procedure, shortened: as §3
[26] = test system: HCT-116; assay: Induction of apoptosis in human HCT116 cells assessed as increase in caspase 3/7 activation at 50 uM from 24 to 48 hrs by Western blotting; assay type: functional, cell-based
Procedure, shortened: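 HCT116 cells treated with 0 or 50 µM for 24 and 48 h. Lysed on ice in Tris/MgCl2/NP-40/DTT buffer. Separated on 12.5% SDS-PAGE and probed with caspase 3 antibody for full-length protein and cleavage products. Representative of at least 3 blots.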

[27] = test system: HCT-116; assay: Induction of apoptosis in NAC treated human HCT116 cells assessed as PARP cleavage at 50 uM treated 0.5 hrs before NAC challenge measured after 24 to 72 hrs by Western blotting; assay type: functional, cell-based
Procedure, shortened: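 HCT116 cells pretreated with 5 mM NAC (water stock) for 0.5 h, then exposed to 50 µM for 24, 48 and 72 h. Cells lysed in RIPA with protease inhibitors. 75 µg protein run on 7.5% SDS-PAGE and blotted to PVDF. PARP probed at 1:1000 overnight at 4 °C. Nucleolin or GAPDH used as loading control.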

[28] = test system: HCT-116; assay: Induction of apoptosis in human HCT116 cells assessed as decrease in cdc25C level at 50 uM by Western blotting; assay type: functional, cell-based; conditions: TDE = time-dependent effect

Row | SMILES | Activity [2] | inhibition [3] | inhibition [4] | Activity [5] | Activity [6] | Activity [7] | Activity [8] | Activity [9] | viability at 50 µM [10] | Activity [11] | Activity [12] | Activity [13] | Activity [14] | further results
1 | COc1cccc2c1C(=O)c1c(O)c3c(c(O)c1C2=O)C[C@@](O)(C(=O)CO)C[C@@H]3O[C@H]1C[C@H](N)[C@H](O)[C@H](C)O1 | – | – | – | – | – | – | – | – | – | – | – | – | – | Activity [1]: Active
2 | C=CCSSSSCC=C | Active | – | – | – | – | – | – | – | – | – | – | – | – | –
3 | COc1cc(N(C)C)cc(CN(C)CCc2ccc([N+](=O)[O-])cc2)c1O | – | Active | Active | – | – | – | – | – | – | – | – | – | – | –
4 | COc1ccc2c(CSSCc3cc(=O)oc4cc(OC)ccc34)cc(=O)oc2c1 | Active | Active | Active | Dose-dependent effect | 30% | 50% | Active | tde | 20% | Active | Active | Active | Active | –
5 | C=CCSSCC=C | Active | – | – | – | – | – | – | – | – | – | – | Active | – | –
6 | COc1ccc2c(CSSSCc3cc(=O)oc4cc(OC)ccc34)cc(=O)oc2c1 | – | Active | Active | Dose-dependent effect | 22% | 50% | Active | tde | 20% | Active | Active | – | Active | Activity [15]: 14.33%; Activity [16]: 13.59%; Activity [17]: 4.61%; Activity [18]: 3.9%; Activity [19]: 66.07%; Activity [20]: 63.19%; Activity [21]: 12.28%; Activity [22]: 10.43%; Activity [23]: tde; Activity [24]: tde; Activity [25]: Active; Activity [26]: Active; Activity [27]: inactive; Activity [28]: tde
